Results as given in ChEMBL document CHEMBL1128747, “Phosphinic acid analogues of GABA. 1. New potent and selective GABAB agonists” (J Med Chem, 1995).

Columns and labels:
[1] = test system: GABA-A receptor; anion channel; test: Inhibition of [3H]muscimol binding to GABA-A receptor of rat cortex; format: tissue-based
[2] = biological target: T1, GABA B receptor (Rattus norvegicus, UniProt O88871+Q9Z0U4); test: (§1) Inhibition of [3H]CGP-27492 binding to Gamma-aminobutyric acid type B receptor of rat cortex
[3] = biological target: T2, GABA-B receptor (Homo sapiens, UniProt O75899+Q9UBS5); test: Inhibition of [3H]-baclofen binding to Gamma-aminobutyric acid type B receptor of cat cerebellum; format: tissue-based, Felis catus; details: target entry is the homologue from another species
[4] = biological target: GABA-B receptor (Homo sapiens) (UniProt Q9UBS5+O75899); test: Inhibition of [3H]baclofen binding to Gamma-aminobutyric acid type B receptor of cat cerebellum at 10e-5 M; format: tissue-based; details: Felis catus, target entry is the homologue from another species
[5] = Inhibition of [3H]- 5-HT binding to 5-hydroxytryptamine 1 receptor at 10e-5 M
[6] = biological target: Adrenergic receptor alpha-1 (Homo sapiens) (UniProt P35348+P25100+P35368); test: Inhibition [3H]- prazosin binding to Alpha-1 adrenergic receptor at 10e-5 M; format: protein assay
[7] = biological target: Histamine H1 receptor (Homo sapiens) (UniProt P35367); test: Inhibition of [3H]- doxepine binding to histamine 1 receptor at 10e-5 M
[8] = biological target: T3, Serotonin 2 (5-HT2) receptor (Homo sapiens) (UniProt P41595+P28223+P28335); test: Inhibition of [3H]ketanserin binding to 5-hydroxytryptamine 2 receptor at 10e-5 M; format: protein assay
[9] = biological target: T4, Adrenergic receptor beta (Homo sapiens) (UniProt P08588+P07550+P13945); test: Inhibition of [3H]- DHA binding to Beta adrenergic receptor at 10e-5 M; format: protein assay
[10] = biological target: T5, GABA-A receptor; anion channel (Homo sapiens) (UniProt P14867+P47870+P18507+P28472+P48169+Q99928+Q9UN88+P34903+O00591+O14764+Q8N1C3+P18505+P78334+P47869+P31644+Q16445); test: Inhibition of [3H]- flunitrazepam binding to GABA-A benzodiazepine receptor at 10e-5 M; format: protein-complex assay
[11] = test system: Rattus norvegicus; test: Deterioration of rotarod performance of rats 0.5-1 hour after subcutaneous administration of compound; format: functional, organism-based
Procedure, shortened: (§2)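 Male Sprague-Dawley rats (120-140 g), eight per dose. Compound is dissolved in water and given orally (5 mL/kg) or subcutaneously into the neck (2 mL/kg). Rats are pre-trained to stay 300 s on an 11 rpm, 6 cm cylinder. Time on the rod (maximum 300 s) is recorded at 0.5-1 h after sc or 1.5-2 h after po dosing. EC50 is the dose in µmol/kg at which 50% fall off within ≤150 s, estimated by Probit.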

[12] = The compound was tested for blockade of the monosynaptic reflexes in the hemisected neonatal spinal cord; format: functional, Rattus norvegicus
[13] = biological target: Mu-type opioid receptor (Homo sapiens) (UniProt P35372); test: Inhibition of [3H]- naloxone binding to mu-opiate receptor at 10e-5 M
[14] = biological target: T6, Adenosine receptor A1 (Homo sapiens) (UniProt P30542); test: Inhibition of [3H]- N-6-CA binding to Adenosine A1 receptor at 10e-5 M
T6 sequence (whole entry): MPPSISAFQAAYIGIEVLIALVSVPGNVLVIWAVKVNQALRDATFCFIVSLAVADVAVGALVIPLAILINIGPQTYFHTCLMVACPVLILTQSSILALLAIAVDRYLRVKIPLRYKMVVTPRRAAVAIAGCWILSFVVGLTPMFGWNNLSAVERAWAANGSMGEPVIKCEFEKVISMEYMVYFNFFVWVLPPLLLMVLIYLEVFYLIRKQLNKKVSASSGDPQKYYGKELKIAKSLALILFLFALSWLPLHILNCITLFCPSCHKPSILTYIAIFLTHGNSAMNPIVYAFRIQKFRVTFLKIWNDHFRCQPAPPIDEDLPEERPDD

[15] = species: Rattus norvegicus; test: The compound was tested for inhibition of release of [3H]GABA from rat cortical slices after electrical stimulation.; format: functional
[16] = biological target: T5, GABA-A receptor; anion channel (Homo sapiens); test: Inhibition of [3H]- muscimol binding to Gamma-aminobutyric acid A (GABA-A) receptor at 10e-5 M; format: protein-complex assay
[17] = biological target: Substance-P receptor (Homo sapiens) (UniProt P25103); test: Inhibition of [3H]-substance P binding to Tachykinin receptor 1 at 10e-5 M
[18] = biological target: Muscarinic acetylcholine receptor (Homo sapiens) (UniProt P20309+P08173+P11229+P08172+P08912); test: Inhibition of [3H]CMD binding to muscarinic ACh receptor at 10e-5 M; format: protein assay
[19] = test system: Rattus norvegicus; test: Deterioration of rotarod performance of rats 1-2 hour after subcutaneous administration of compound; format: functional, organism-based
[20] = biological target: T1, GABA B receptor; test: as §1; remark: listed apart in the source
Procedure, shortened: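 Displacement of [3H]CGP27492 from rat cerebral cortex membranes, in triplicate. Nonspecific binding defined with 10 µM (R)-(-)-baclofen. IC50 obtained by computer curve fitting to a single-site model.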

[21] = biological target: T2, GABA-B receptor; test: Inhibition of [3H]CGP-27492 binding to cat Gamma-aminobutyric acid type B receptor; format: protein-complex assay, Felis catus; details: target entry is the homologue from another species
[22] = biological target: T3, Serotonin 2 (5-HT2) receptor (Homo sapiens); test: Ketanserin binding to 5-hydroxytryptamine 2 receptor at 10e-5 M; format: protein assay
[23] = biological target: Serotonin 3 (5-HT3) receptor (Homo sapiens) (UniProt P46098+A5X5Y0+O95264+Q70Z44+Q8WXA8); test: Inhibition of [3H]- BRL 43 694 binding to 5-hydroxytryptamine 3 receptor at 10e-5 M; format: protein-complex assay
[24] = biological target: Adrenergic receptor alpha-2 (Homo sapiens) (UniProt P08913+P18825+P18089); test: Inhibition of [3H]- clonidine binding to Alpha-2 adrenergic receptor at 10e-5 M; format: protein assay
[25] = biological target: T4, Adrenergic receptor beta (Homo sapiens); test: Inhibition of [3H]- DHA binding to Beta adrenergic receptor; format: protein assay; details: concentration not given here
[26] = test system: Rattus norvegicus; test: Deterioration of rotarod performance of rats 1.2 hour after subcutaneous administration of compound; format: functional, organism-based
[27] = biological target: T2, GABA-B receptor; test: Inhibition of [3H]baclofen binding to Gamma-aminobutyric acid type B receptor of cat cerebellum; format: tissue-based, Felis catus; details: target entry is the homologue from another species
Procedure, shortened: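 Cat cerebellar synaptosomal membranes (200-300 µg protein), prepared by sucrose density gradient, lysis, freezing and repeated washes. […] Stopped by centrifugation and pellet counted. Run in triplicate. Nonspecific binding with 10 µM (R)-(-)-baclofen. IC50 from single-site curve fit.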

[28] = test system: Rattus norvegicus; test: Deterioration of rotarod performance of rats 1-2 hour after peroral administration of compound; format: functional, organism-based; procedure, shortened: as §2

T2 sequence (Q9UBS5 whole entry): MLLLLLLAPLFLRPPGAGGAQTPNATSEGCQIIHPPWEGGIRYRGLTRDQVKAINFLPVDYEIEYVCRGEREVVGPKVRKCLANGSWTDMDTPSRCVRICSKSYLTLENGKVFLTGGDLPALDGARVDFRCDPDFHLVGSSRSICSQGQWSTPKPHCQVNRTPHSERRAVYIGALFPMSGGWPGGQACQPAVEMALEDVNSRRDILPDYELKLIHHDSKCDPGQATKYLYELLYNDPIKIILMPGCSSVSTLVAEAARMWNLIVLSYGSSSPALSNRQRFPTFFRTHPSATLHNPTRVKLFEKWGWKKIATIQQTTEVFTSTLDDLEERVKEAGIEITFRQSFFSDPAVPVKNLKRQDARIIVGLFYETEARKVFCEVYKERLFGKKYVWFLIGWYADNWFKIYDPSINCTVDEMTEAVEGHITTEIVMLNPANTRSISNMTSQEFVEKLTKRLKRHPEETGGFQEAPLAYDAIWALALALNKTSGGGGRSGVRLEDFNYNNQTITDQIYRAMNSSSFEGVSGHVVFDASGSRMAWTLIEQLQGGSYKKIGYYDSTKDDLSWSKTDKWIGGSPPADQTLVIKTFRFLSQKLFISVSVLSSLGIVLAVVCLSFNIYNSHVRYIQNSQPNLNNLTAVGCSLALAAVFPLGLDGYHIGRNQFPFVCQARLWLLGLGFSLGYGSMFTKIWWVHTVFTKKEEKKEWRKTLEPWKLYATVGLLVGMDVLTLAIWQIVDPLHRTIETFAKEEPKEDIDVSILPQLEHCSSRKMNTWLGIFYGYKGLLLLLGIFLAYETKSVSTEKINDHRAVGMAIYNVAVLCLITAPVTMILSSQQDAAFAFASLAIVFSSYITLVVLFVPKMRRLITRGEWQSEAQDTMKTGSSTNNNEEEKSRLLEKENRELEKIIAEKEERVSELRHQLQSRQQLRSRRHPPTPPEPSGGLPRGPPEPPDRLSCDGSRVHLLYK
T2 sequence (O75899 whole entry): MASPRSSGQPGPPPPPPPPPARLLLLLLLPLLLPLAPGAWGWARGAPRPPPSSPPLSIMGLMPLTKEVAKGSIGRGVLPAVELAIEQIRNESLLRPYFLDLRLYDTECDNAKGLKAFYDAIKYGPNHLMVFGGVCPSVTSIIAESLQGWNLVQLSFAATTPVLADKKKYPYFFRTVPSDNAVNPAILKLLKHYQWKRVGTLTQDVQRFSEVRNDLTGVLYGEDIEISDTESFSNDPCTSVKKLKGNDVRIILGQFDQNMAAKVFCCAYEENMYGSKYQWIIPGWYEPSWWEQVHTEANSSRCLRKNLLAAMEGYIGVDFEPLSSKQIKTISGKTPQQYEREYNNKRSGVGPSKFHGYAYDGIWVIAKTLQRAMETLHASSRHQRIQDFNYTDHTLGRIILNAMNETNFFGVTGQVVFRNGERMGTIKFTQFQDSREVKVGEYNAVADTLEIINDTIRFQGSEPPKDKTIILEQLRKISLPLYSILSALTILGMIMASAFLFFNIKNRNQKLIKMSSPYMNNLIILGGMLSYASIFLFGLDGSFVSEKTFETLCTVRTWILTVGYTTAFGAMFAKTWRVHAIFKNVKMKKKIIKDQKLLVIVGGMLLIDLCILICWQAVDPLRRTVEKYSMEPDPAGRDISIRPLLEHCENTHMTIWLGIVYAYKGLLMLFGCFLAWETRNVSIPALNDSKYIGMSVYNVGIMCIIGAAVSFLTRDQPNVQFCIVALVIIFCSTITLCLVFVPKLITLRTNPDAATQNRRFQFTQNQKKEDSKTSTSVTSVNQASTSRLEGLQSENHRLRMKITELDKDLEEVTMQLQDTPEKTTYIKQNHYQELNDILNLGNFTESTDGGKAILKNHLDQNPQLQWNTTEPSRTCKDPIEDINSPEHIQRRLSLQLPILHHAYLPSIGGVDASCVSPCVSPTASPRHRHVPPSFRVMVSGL
Histamine H1 receptor (Homo sapiens), sequence (P35367 whole entry): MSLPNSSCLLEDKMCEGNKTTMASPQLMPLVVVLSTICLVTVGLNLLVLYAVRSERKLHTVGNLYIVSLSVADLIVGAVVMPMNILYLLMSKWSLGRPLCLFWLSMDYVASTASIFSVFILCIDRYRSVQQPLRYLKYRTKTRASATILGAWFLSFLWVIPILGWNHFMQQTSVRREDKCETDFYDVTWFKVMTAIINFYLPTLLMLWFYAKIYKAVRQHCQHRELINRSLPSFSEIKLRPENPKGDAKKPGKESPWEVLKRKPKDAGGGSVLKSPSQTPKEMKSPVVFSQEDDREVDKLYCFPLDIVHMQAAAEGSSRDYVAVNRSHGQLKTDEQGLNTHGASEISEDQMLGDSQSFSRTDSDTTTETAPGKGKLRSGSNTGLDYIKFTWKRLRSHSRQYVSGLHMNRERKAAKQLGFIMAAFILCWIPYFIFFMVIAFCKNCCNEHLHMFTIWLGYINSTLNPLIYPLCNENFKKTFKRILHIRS
T1 sequence (Q9Z0U4 whole entry): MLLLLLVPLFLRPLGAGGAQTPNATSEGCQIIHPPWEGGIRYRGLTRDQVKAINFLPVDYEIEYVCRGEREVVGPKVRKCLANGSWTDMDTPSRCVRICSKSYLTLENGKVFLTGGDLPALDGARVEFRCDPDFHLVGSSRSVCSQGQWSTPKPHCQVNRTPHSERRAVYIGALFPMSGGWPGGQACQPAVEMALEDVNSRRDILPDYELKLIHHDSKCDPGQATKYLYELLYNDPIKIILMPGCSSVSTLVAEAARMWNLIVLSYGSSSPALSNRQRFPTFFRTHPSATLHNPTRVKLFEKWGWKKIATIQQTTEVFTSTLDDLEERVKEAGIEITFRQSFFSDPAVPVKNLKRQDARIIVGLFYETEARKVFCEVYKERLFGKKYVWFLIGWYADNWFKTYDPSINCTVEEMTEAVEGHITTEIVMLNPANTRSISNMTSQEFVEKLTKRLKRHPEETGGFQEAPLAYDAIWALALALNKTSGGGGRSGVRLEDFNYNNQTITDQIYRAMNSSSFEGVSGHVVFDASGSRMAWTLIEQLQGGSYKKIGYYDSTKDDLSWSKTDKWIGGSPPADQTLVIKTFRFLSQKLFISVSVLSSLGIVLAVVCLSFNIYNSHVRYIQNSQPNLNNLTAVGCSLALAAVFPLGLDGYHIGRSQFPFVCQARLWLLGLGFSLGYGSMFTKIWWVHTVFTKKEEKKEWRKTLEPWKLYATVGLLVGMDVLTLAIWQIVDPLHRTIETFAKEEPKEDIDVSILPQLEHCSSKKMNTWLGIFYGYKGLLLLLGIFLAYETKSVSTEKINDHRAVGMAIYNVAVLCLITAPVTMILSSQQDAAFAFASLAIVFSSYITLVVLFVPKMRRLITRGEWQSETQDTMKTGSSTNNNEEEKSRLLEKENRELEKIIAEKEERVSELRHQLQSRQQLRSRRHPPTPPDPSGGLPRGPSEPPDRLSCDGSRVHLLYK
T1 sequence (O88871 whole entry): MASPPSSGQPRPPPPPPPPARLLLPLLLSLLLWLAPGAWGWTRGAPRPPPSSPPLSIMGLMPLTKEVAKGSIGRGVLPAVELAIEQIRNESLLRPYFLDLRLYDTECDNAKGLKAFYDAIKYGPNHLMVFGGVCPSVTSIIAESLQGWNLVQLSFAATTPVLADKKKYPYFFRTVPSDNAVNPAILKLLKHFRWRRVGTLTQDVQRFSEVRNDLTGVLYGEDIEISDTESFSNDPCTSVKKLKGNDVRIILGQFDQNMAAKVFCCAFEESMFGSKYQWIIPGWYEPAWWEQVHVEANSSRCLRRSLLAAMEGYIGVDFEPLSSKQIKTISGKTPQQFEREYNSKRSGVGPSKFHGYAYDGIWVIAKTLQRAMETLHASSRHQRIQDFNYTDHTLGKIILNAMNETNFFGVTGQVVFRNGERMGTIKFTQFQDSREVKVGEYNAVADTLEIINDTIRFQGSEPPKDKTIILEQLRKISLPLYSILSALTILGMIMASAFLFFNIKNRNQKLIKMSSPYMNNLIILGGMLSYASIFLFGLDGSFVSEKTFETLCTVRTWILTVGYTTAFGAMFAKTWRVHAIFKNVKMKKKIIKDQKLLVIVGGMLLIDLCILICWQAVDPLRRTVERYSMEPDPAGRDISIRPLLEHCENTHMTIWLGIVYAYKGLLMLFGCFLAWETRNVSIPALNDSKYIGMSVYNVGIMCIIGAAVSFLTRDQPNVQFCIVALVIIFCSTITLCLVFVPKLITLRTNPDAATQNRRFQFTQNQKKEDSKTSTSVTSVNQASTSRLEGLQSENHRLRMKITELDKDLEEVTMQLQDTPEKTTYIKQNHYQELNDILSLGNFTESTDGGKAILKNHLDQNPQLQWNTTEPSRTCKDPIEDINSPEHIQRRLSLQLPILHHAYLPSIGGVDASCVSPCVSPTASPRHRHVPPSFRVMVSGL
Substance-P receptor (Homo sapiens), sequence (P25103 whole entry): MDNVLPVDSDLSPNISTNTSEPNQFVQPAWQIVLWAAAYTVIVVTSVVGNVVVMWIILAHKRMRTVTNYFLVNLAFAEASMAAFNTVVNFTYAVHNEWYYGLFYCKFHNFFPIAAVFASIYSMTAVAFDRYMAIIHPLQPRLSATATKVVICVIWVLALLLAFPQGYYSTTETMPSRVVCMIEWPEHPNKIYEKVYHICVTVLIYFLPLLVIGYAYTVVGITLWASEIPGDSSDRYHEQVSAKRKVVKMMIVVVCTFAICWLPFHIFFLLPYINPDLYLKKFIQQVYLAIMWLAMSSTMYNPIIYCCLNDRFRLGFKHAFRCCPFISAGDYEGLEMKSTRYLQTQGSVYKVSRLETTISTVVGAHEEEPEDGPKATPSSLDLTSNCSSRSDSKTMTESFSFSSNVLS

SMILES: CCP(=O)(O)CCCN
- IC50 [1]: Not Active
- IC50 [2]: 1.98 µM
- IC50 [3]: 1.35 µM

SMILES: NCCC(c1ccccc1)[PH](=O)O (centres undefined)
- inhibition [4]: 10%

SMILES: NCCC[PH](=O)O
- inhibition [5]: 13%
- inhibition [6]: 16%
- inhibition [7]: 0%
- IC50 ([1]; read-out: IC50): 1.7 µM
- inhibition [8]: 0%
- IC50 [2]: 0.0054 µM
- inhibition [9]: 0%
- inhibition [10]: 24%
- EC50 [11]: > 813 µM/kg
- IC50 [12]: 60 µM
- inhibition [13]: 0%
- inhibition [14]: 2%
- IC50 [15]: 0.106 µM
- inhibition [16]: 65%
- IC50 [3]: 0.0024 µM
- inhibition [17]: 9%
- inhibition [18]: 27%

SMILES: NCC(CC(=O)O)c1ccc(Cl)cc1 (racemic) [BACLOFEN]
- IC50 ([1]; read-out: IC50): 1050 µM
- EC50 [19]: 52 µM/kg
- EC50 [11]: 24 µM/kg

SMILES: NCC(O)CP(=O)(O)C(F)F (centres undefined)
- IC50 [20]: 0.213 µM

SMILES: CP(=O)(O)/C=C\CN
- IC50 [20]: 16.6 µM

SMILES: CC(CCN)P(C)(=O)O (centres undefined)
- IC50 [20]: 0.14 µM
- IC50 [21]: 0.166 µM

SMILES: CP(=O)(O)CCCN
- inhibition [22]: 0%
- inhibition [5]: 46%
- inhibition [23]: 0%
- inhibition [6]: 6%
- inhibition [7]: 30%
- inhibition [24]: 9%
- inhibition [25]: 0%
- IC50 [1]: Not Active
- inhibition [10]: 0%
- EC50 [11]: 2 µM/kg
- IC50 [12]: 0.05 µM
- inhibition [13]: 0%
- inhibition [14]: 6%
- IC50 [15]: 0.45 µM
- inhibition [16]: 0%
- inhibition [17]: 2%
- inhibition [18]: 0%

SMILES: CCC(CCN)P(C)(=O)O (centres undefined)
- IC50 [20]: 18.5 µM

SMILES: NCCCP(=O)(O)CO
- IC50 [20]: 1.05 µM

SMILES: NCCCP(=O)(O)C(F)F
- EC50 [11]: 22 µM/kg
- IC50 [20]: 0.089 µM
- IC50 [15]: 10.6 µM

SMILES: NC[C@H](CC(=O)O)c1ccc(Cl)cc1 [ARBACLOFEN]
- IC50 ([1]; read-out: IC50): 964 µM
- EC50 [26]: 16 µM/kg
- EC50 [11]: 9 µM/kg
- IC50 [12]: 0.325 µM
- IC50 [15]: 0.33 µM

SMILES: CP(=O)(O)C(O)CCN (centres undefined)
- IC50 [20]: 1.16 µM

SMILES: NCC(C[PH](=O)O)c1ccc(F)cc1 (centres undefined)
- IC50 [27]: 0.36 µM

SMILES: NCC(C[PH](=O)O)c1ccccc1 (centres undefined)
- IC50 [27]: 0.88 µM

SMILES: CP(=O)(O)C[C@H](O)CN
- EC50 [19]: 135 µM/kg
- EC50 [11]: 13 µM/kg
- IC50 [20]: 0.152 µM
- IC50 [12]: 0.425 µM
- IC50 [15]: 0.6 µM

SMILES: CP(=O)(O)/C=C/CN
- IC50 [20]: 0.665 µM

SMILES: CP(=O)(O)CC(O)CN (centres undefined)
- IC50 [20]: 0.077 µM
- IC50 [21]: 0.029 µM

SMILES: NCCCP(=O)(O)O
- IC50 [20]: 6.81 µM

SMILES: NCC(O)(C[PH](=O)O)c1ccc(Cl)cc1 (centres undefined)
- IC50 [20]: 0.065 µM

SMILES: NCC(C[PH](=O)O)c1ccc(Cl)cc1 (centres undefined)
- EC50 [11]: 19 µM/kg
- IC50 [27]: 0.039 µM

SMILES: NCC(O)C[PH](=O)O (centres undefined)
- IC50 [3]: 0.018 µM

SMILES: NC[C@@H](CC(=O)O)c1ccc(Cl)cc1
- EC50 [28]: > 200 µM/kg
- IC50 ([1]; read-out: IC50): 1560 µM
- EC50 [11]: > 200 µM/kg
- IC50 [15]: 213 µM

SMILES: CP(=O)(O)C[C@@H](O)CN
- inhibition [5]: 7%
- inhibition [23]: 0%
- inhibition [6]: 0%
- inhibition [7]: 22%
- inhibition [24]: 0%
- inhibition [25]: 9%
- inhibition [8]: 36%
- EC50 [19]: 36 µM/kg
- inhibition [10]: 0%
- EC50 [11]: 2 µM/kg
- IC50 [20]: 0.045 µM
- IC50 [12]: 0.161 µM
- inhibition [13]: 0%
- inhibition [14]: 16%
- IC50 [15]: 0.4 µM
- inhibition [16]: 0%
- inhibition [17]: 7%
- inhibition [18]: 0%

SMILES: CP(=O)(O)C(CCN)C(F)(F)F (centres undefined)
- IC50 [20]: 67.6 µM
